Assay results as given in ChEMBL document CHEMBL1671780, “Analogues of σ receptor ligand 1-cyclohexyl-4-[3-(5-methoxy-1,2,3,4-tetrahydronaphthalen-1-yl)propyl]piperazine (PB28) with added polar functionality and reduced lipophilicity for potential use as positron emission tomography radiotracers” (J Med Chem, 2011).

Tests used:
[1] = Inhibition of P-gp in MDCK-MDR1 cells by calcein-AM assay; format: cell-based, Canis lupus familiaris
In short: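 MDCK-MDR1 cells overexpressing P-gp, grown in high-glucose DMEM with 10% FBS, were seeded at 50 000 cells/well and left overnight to reach confluence. Compound preincubated 30 min at 37 °C, then calcein-AM (2.5 μM final) added for a further 30 min. Cells washed with ice-cold PBS and fluorescence read at ex 485/em 535 nm relative to untreated cells. EC50 fitted from % fluorescence increase versus log dose.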

[2] = biological target: Sigma non-opioid intracellular receptor 1 (Cavia porcellus, UniProt Q60492); experiment: Displacement of [3H]-(+)-pentazocine from sigma 1 receptor in Dunkin guinea pig brain membrane without cerebellum; format: cell membranes
Sigma non-opioid intracellular receptor 1, sequence (Q60492 whole entry): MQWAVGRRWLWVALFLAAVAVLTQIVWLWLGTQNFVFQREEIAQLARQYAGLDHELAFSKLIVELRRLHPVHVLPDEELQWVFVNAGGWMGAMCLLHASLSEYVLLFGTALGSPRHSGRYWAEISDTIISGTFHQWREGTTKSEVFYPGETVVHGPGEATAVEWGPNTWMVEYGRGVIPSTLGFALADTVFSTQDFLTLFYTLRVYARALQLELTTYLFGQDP

[3] = Displacement of [3H]DTG from sigma 2 receptor in Wistar Hannover rat liver membrane in presence of (+)-pentazocine; format: cell membranes
SK-N-SH [4] = experiment: Antiproliferative activity against human SK-N-SH cells at 100 uM after 48 hts by MTT assay; format: functional
[5] = Lipophilicity, log P of the compound; format: physicochemical; conditions: octanol/water
SK-N-SH [6] = experiment: Antiproliferative activity against human SK-N-SH cells after 48 hts by MTT assay; format: functional, cell-based
In short: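 SK-N-SH neuroblastoma cells grown in RPMI 1640 with 10% FBS, glutamine, pyruvate and nonessential amino acids at 37 °C, 5% CO2. Seeded at 30 000 cells/well, then exposed next day to drug (0.1 μM-100 μM; solvent controls included). MTT 0.5 mg/mL added for 3 h at 37 °C after 48 h exposure, formazan dissolved in DMSO, absorbance read at 570 and 630 nm. EC50 from nonlinear curve fitting; means of ≥2 experiments.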

[7] = Octanol-aqueous phases partition coefficient, log D of the compound at pH 7.4; format: physicochemical; conditions: octanol/aqueous phase
[8] = biological target: Sigma non-opioid intracellular receptor 1 (Cavia porcellus) (UniProt Q60492); experiment: Displacement of [3H]-(+)-pentazocine from sigma 1 receptor in Dunkin guinea pig brain membrane without cerebellum at 10^-12M; format: cell membranes
Sigma non-opioid intracellular receptor 1 (Cavia porcellus), sequence (Q60492 whole entry): as above
In short: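 σ1 binding with (+)-[3H]-pentazocine on guinea pig brain membranes lacking cerebellum; percent inhibition of specific binding recorded at a single 10-12 M test concentration. Means of ≥3 separate experiments.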

Row | SMILES | EC50 [1] [nM] | Ki [2] [nM] | Ki [3] [nM] | logP [5] | EC50 (SK-N-SH [6]) [nM] | logD [7] | inhibition [8] [%] | inhibition at 100 µM (SK-N-SH [4]) [%]
1 | COc1cccc2c1CCC[C@H]2OCCN1CCN(C2CCCCC2)CC1 | 5300 | 2.17 | 11.1 |  |  |  |  | 91
2 | COc1cccc2c1OCCC2CCCN1CCN(C2CCCCC2)CC1 (racemic) | 5200 | 12.5 | 9.72 |  |  |  |  | 100
3 | COc1cccc2c1CCCC2NCCN1CCN(C2CCCCC2)CC1 (racemic) | 10000 | 23.9 | 8.49 | 3.05 |  | 0.89 |  | 48
4 | COc1cccc2c1CCC[C@H]2NCCN1CCN(C2CCCCC2)CC1 | 9800 | 13.6 | 14.4 |  |  |  |  | 31
5 | COc1cccc2c1CCCC2N(C)CCN1CCN(C2CCCCC2)CC1 (racemic) | 8800 | 4.17 | 15.3 | 4.83 |  | 1.83 |  | 82
6 | COc1cccc2c1CCC[C@@H]2NC(=O)CN1CCN(C2CCCCC2)CC1 | 8100 | 94.6 | 5.92 |  |  |  |  | 100
7 | COc1cccc2c(NC(=O)CN3CCN(C4CCCCC4)CC3)cccc12 | 9100 | 42.6 | 23.2 | 3.44 |  | 2.18 |  | 75
8 | COc1cccc2c1CCC[C@H]2NC(=O)CN1CCN(C2CCCCC2)CC1 | 6600 | 20.4 | 10.1 |  |  |  |  | 100
9 | COc1cccc2c1CCCC2NC(=O)CN1CCN(C2CCCCC2)CC1 (racemic) | 8800 | 12.6 | 13.3 | 3.69 |  | 2.38 |  | 68

Compounds with a lower EC50 [1], results first:

Row | EC50 [1] [nM] | Ki [2] [nM] | Ki [3] [nM] | logP [5] | EC50 (SK-N-SH [6]) [nM] | logD [7] | inhibition [8] [%] | SMILES | inhibition at 100 µM (SK-N-SH [4]) [%]
10 | 1700 | 3.24 | 4.71 |  |  |  |  | COc1cccc2c1CCC[C@@H]2OCCN1CCN(C2CCCCC2)CC1 | 93
11 | 3600 | 5.44 | 18.5 | 4.08 | 44000 | 2.88 |  | COc1cccc2c(NCCN3CCN(C4CCCCC4)CC3)cccc12 | 
12 | 3800 |  | 1.18 |  | 9370 |  |  | COc1cccc2c1CCC[C@H]2CCCN1CCN(C2CCCCC2)CC1 | 
13 | 4400 |  | 0.49 |  | 9070 |  |  | COc1cccc2c1CCC[C@@H]2CCCN1CCN(C2CCCCC2)CC1 | 
14 | 2400 | 3.9 | 9.03 |  |  |  |  | COc1cccc2c1CCCC2OCCN1CCN(C2CCCCC2)CC1 (racemic) | 72
15 | 3400 |  | 2.4 | 3.94 | 41600 | 2.88 | 65 | COc1cccc2c(OCCN3CCN(C4CCCCC4)CC3)cccc12 | 
16 | 3000 |  | 0.68 | 5.08 | 9040 | 3.99 |  | COc1cccc2c1CCCC2CCCN1CCN(C2CCCCC2)CC1 (racemic) | 
17 | 3200 | 23.3 | 8.52 |  |  |  |  | COc1cccc2c1CCC[C@@H]2NCCN1CCN(C2CCCCC2)CC1 | 33
